Assay results gathered from unrelated publications.
Each line is one published result; the experiments were not run side by side.
Effect on: cell growth or viability

| Compound | cell line | technique | time | notes | IC50 |
| --- | --- | --- | --- | --- | --- |
| NNc1nc2c(Cl)cc(Cl)cc2c(=O)n1-c1ccc(F)cc1 | NIH3T3 | MTT | 48 h |  | 73.7 µM |
| Cc1cc(Nc2ncnc3ccc(NC4=NC(C)(C)CO4)cc23)ccc1Oc1ccn2ncnc2c1 | NCI-H2170 | ATP luminescence |  |  | 0.088 µM |
| NNc1nc2c(Cl)cc(Cl)cc2c(=O)n1-c1ccc(Cl)cc1 | NIH3T3 | MTT | 48 h |  | 48.6 µM |
| O=C(Nc1ccc(-c2ccc3ncn(Cc4ccc5c(c4)OCO5)c(=O)c3c2)cn1)c1ccccc1 | A549 | CCK-8 | 72 h |  | > 10 µM |
| COc1ccccc1/C=N/N=C1\C(=O)Nc2ccccc21 | HUVEC | MTT | 24 h |  | 235 µg/mL |
| Cc1ccc(NNc2nc3ccc(Br)cc3c(=O)n2-c2ccccc2)cc1 | NIH3T3 | MTT | 48 h |  | 14.8 µM |
| O[C@@H]1[C@@H](O)[C@H](Nc2cc3cccnc3c3ncccc23)OC[C@H]1O | HFF-1 | MTT | 48 h | dark | 42.8 µM |
| CS(=O)(=O)CCNCc1ccc(-c2ccc3ncnc(Nc4ccc(OCc5cccc(F)c5)c(Cl)c4)c3c2)o1 | NCI-H2170 | ATP luminescence |  |  | 0.122 µM |
| NNc1nc2ccc(Br)cc2c(=O)n1-c1ccc(F)cc1 | NIH3T3 | MTT | 48 h |  | > 200 µM |
| COc1cc(C(=O)c2nc(-c3ccc4cc[nH]c4c3)c[nH]2)cc(OC)c1OC | PC-3 | MTS | 72 h |  | 0.0202 µM |
| C=CCn1c(=O)c2cnc(Nc3ccc(N4CCN(C)CC4)cc3)nc2n1-c1ccc2c(n1)[C@@](O)(CC)CC2 | NCI-H1048 | ATP luminescence | 72 h |  | 0.31 µM |
| CCCCn1cnc2ccc(-c3ccc(NC(=O)Nc4ccc(F)cc4)nc3)cc2c1=O | A549 | CCK-8 | 72 h |  | 0.79 µM |
| CN(C)C(=O)c1cc2cnc(Nc3ccc(-c4ccc5c(=O)cc(N6CCOCC6)oc5c4)cc3)nc2n1C1CCCC1 | Kelly | ATP luminescence | 72 h |  | 0.19 µM |
| Cc1c(C)c2c(c(C)c1O)CCC(C)(COc1ccc(CC3SC(=O)NC3=O)cc1)O2 (centres unmarked) | NIH3T3 |  | 96 h | 3D culture | 246 µM |
| CCCCn1cnc2ccc(-c3ccc(NC(=O)Nc4ccc(OC(F)(F)F)cc4)nc3)cc2c1=O | A549 | CCK-8 | 72 h |  | > 10 µM |
| O=C1Nc2ccccc2/C1=N/N=C/c1cccc([N+](=O)[O-])c1 | HUVEC | MTT | 24 h |  | 221 µg/mL |
| CCCCC(=O)Nc1ccc(-c2cnc3ccn(CCC)c(=O)c3c2)cn1 | A549 | CCK-8 | 72 h |  | > 10 µM |
| CC(=O)Nc1ccc(O)cc1 | NIH3T3 |  | 96 h | 3D culture | 277 µM |
| O=C(Nc1ccc(-c2ccc3ncn(Cc4ccccc4)c(=O)c3c2)cn1)c1ccc(F)cc1 | A549 | CCK-8 | 72 h |  | > 10 µM |
| Nc1cc2cccnc2c2ncccc12 | HFF-1 | MTT | 48 h | dark | 13 µM |
